Measured values reported in ChEMBL document CHEMBL4118192, “BET bromodomain ligands: Probing the WPF shelf to improve BRD4 bromodomain affinity and metabolic stability” (Bioorg Med Chem, 2018).

Legend:
Format in all cases: functional
[1] = test system: CCRF-CEM; assay: Growth inhibition of human CCRF-CEM cells at 10 uM after 48 hrs by sulforhodamine B assay relative to control; conditions: read-out: GI
Summary of the method: (§1)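 NCI-60 single-dose screen at 10 μM for 48 h. Percent growth inhibition was measured by sulforhodamine B staining of cellular protein.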

[2] = test system: HL-60(TB); assay: Growth inhibition of human HL-60(TB) cells at 10 uM after 48 hrs by sulforhodamine B assay relative to control; conditions: HL-60, 48 h, read-out: GI
Summary of the method: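 NCI-60 human cancer cell line screen, single dose of 10 μM for 48 h. Growth inhibition measured by sulforhodamine B assay of cellular protein content.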

[3] = test system: SR; assay: Growth inhibition of human SR cells at 10 uM after 48 hrs by sulforhodamine B assay relative to control; conditions: read-out: GI
Summary of the method: (§2)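 NCI-60 human cancer cell line screen, single dose of 10 μM for 48 h. Cellular protein content read by sulforhodamine B staining; growth inhibition expressed relative to untreated control.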

[4] = test system: KM12; assay: Growth inhibition of human KM12 cells at 10 uM after 48 hrs by sulforhodamine B assay relative to control; conditions: KM12, 48 h, read-out: GI; summary of the method: as §1
[5] = test system: SF-539; assay: Growth inhibition of human SF539 cells at 10 uM after 48 hrs by sulforhodamine B assay relative to control; conditions: SF-539, 48 h, read-out: GI
Summary of the method: (§3)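 NCI-60 human cancer cell line screen, single-dose pass: cells exposed to 10 μM for 48 h. Cellular protein content read out by sulforhodamine B staining, and growth inhibition expressed relative to untreated control.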

[6] = test system: SNB-19; assay: Growth inhibition of human SNB19 cells at 10 uM after 48 hrs by sulforhodamine B assay relative to control; conditions: SNB-19, 48 h, read-out: GI; summary of the method: as §3
[7] = test system: SNB-75; assay: Growth inhibition of human SNB75 cells at 10 uM after 48 hrs by sulforhodamine B assay relative to control; conditions: SNB-75, 48 h, read-out: GI; summary of the method: as §2
[8] = test system: M14; assay: Growth inhibition of human M14 cells at 10 uM after 48 hrs by sulforhodamine B assay relative to control; conditions: M14, 48 h, read-out: GI; summary of the method: as §1
[9] = test system: SK-MEL-28; assay: Growth inhibition of human SK-MEL-28 cells at 10 uM after 48 hrs by sulforhodamine B assay relative to control; conditions: SK-MEL-28, 48 h, read-out: GI; summary of the method: as §3
[10] = test system: UACC-62; assay: Growth inhibition of human UACC62 cells at 10 uM after 48 hrs by sulforhodamine B assay relative to control; conditions: UACC-62, 48 h, read-out: GI; summary of the method: as §2
[11] = test system: OVCAR-3; assay: Growth inhibition of human OVCAR3 cells at 10 uM after 48 hrs by sulforhodamine B assay relative to control; conditions: OVCAR-3, 48 h, read-out: GI; summary of the method: as §3
[12] = test system: NCI/ADR-RES; assay: Growth inhibition of human NCI-ADR-RES cells at 10 uM after 48 hrs by sulforhodamine B assay relative to control; conditions: read-out: GI; summary of the method: as §3
[13] = test system: CAKI-1; assay: Growth inhibition of human CAKI-1 cells at 10 uM after 48 hrs by sulforhodamine B assay relative to control; conditions: CAKI-1, 48 h, read-out: GI; summary of the method: as §1
[14] = test system: PC-3; assay: Growth inhibition of human PC3 cells at 10 uM after 48 hrs by sulforhodamine B assay relative to control; conditions: PC-3, 48 h, read-out: GI; summary of the method: as §3
[15] = test system: MCF7; assay: Growth inhibition of human MCF7 cells at 10 uM after 48 hrs by sulforhodamine B assay relative to control; conditions: MCF7, 48 h, read-out: GI; summary of the method: as §1
[16] = test system: MDA-MB-231; assay: Growth inhibition of human MDA-MB-231 cells at 10 uM after 48 hrs by sulforhodamine B assay relative to control; conditions: MDA-MB-231, 48 h, read-out: GI; summary of the method: as §1
[17] = test system: Hs-578T; assay: Growth inhibition of human Hs 578T cells at 10 uM after 48 hrs by sulforhodamine B assay relative to control; conditions: read-out: GI; summary of the method: as §1
[18] = test system: BT-549; assay: Growth inhibition of human BT549 cells at 10 uM after 48 hrs by sulforhodamine B assay relative to control; conditions: BT-549, 48 h, read-out: GI; summary of the method: as §1
[19] = test system: T47D; assay: Growth inhibition of human T47D cells at 10 uM after 48 hrs by sulforhodamine B assay relative to control; conditions: read-out: GI; summary of the method: as §2
[20] = test system: CCRF-CEM; assay: Growth inhibition of human CCRF-CEM cells after 48 hrs by sulforhodamine B assay
Summary of the method: (§4)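 NCI-60 panel screen. Cells were exposed for 48 h at five concentrations between 10 nM and 100 μM. Cellular protein was read by sulforhodamine B staining, and GI50 and total growth inhibition (TGI) concentrations were derived.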

[21] = test system: HL-60(TB); assay: Growth inhibition of human HL-60(TB) cells after 48 hrs by sulforhodamine B assay; conditions: HL-60, 48 h
Summary of the method: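 NCI-60 human cancer cell line screen, five concentrations from 10 nM to 100 μM. Growth measured by sulforhodamine B staining of cellular protein content. GI50 derived, with TGI where reached below 100 μM.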

[22] = test system: MOLT-4; assay: Growth inhibition of human MOLT4 cells after 48 hrs by sulforhodamine B assay; conditions: MOLT-4, 48 h
Summary of the method: (§5)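 NCI-60 panel follow-up: five concentrations from 10 nM to 100 μM, 48 h exposure. Growth read by sulforhodamine B protein staining. GI50 derived from the concentration-response, with the concentration for total growth inhibition (TGI) also recorded when below 100 μM.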

[23] = test system: A549; assay: Growth inhibition of human A549/ATCC cells after 48 hrs by sulforhodamine B assay; conditions: A549, 48 h; summary of the method: as §4
[24] = test system: HOP-92; assay: Growth inhibition of human HOP92 cells after 48 hrs by sulforhodamine B assay; conditions: HOP-92, 48 h; summary of the method: as §4
[25] = test system: HCT-116; assay: Growth inhibition of human HCT116 cells after 48 hrs by sulforhodamine B assay; conditions: HCT-116, 48 h; summary of the method: as §4
[26] = test system: SF-295; assay: Growth inhibition of human SF295 cells after 48 hrs by sulforhodamine B assay; conditions: SF-295, 48 h; summary of the method: as §5
[27] = test system: U-251; assay: Growth inhibition of human U251 cells after 48 hrs by sulforhodamine B assay; conditions: U-251, 48 h
Summary of the method: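 NCI-60 panel cells treated at five concentrations from 10 nM to 100 μM for 48 h. Read-out by sulforhodamine B protein stain. GI50 and total growth inhibition (TGI, if below 100 μM) taken from the concentration-response data.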

[28] = test system: M14; assay: Growth inhibition of human M14 cells after 48 hrs by sulforhodamine B assay; conditions: M14, 48 h; summary of the method: as §4
[29] = test system: MDA-MB-435; assay: Growth inhibition of human MDA-MB-435 cells after 48 hrs by sulforhodamine B assay; conditions: MDA-MB-435, 48 h; summary of the method: as §4
[30] = test system: SK-MEL-5; assay: Growth inhibition of human SK-MEL-5 cells after 48 hrs by sulforhodamine B assay; conditions: SK-MEL-5, 48 h; summary of the method: as §5
[31] = test system: NCI/ADR-RES; assay: Growth inhibition of human NCI-ADR-RES cells after 48 hrs by sulforhodamine B assay; summary of the method: as §5
[32] = test system: ACHN; assay: Growth inhibition of human ACHN cells after 48 hrs by sulforhodamine B assay; summary of the method: as §4
[33] = test system: MDA-MB-231; assay: Growth inhibition of human MDA-MB-231 cells after 48 hrs by sulforhodamine B assay; conditions: MDA-MB-231, 48 h; summary of the method: as §4
[34] = test system: Hs-578T; assay: Growth inhibition of human Hs 578T cells after 48 hrs by sulforhodamine B assay; summary of the method: as §4

Structure (SMILES)	inhibition of growth at 10 µM [1]	inhibition of growth at 10 µM [2]	inhibition of growth at 10 µM [3]	inhibition of growth at 10 µM [4]	inhibition of growth at 10 µM [5]	inhibition of growth at 10 µM [6]	inhibition of growth at 10 µM [7]	inhibition of growth at 10 µM [8]	inhibition of growth at 10 µM [9]	inhibition of growth at 10 µM [10]	inhibition of growth at 10 µM [11]	inhibition of growth at 10 µM [12]	inhibition of growth at 10 µM [13]	inhibition of growth at 10 µM [14]	inhibition of growth at 10 µM [15]	inhibition of growth at 10 µM [16]	inhibition of growth at 10 µM [17]	inhibition of growth at 10 µM [18]	inhibition of growth at 10 µM [19]	GI50 [20]	other results
COc1ccccc1S(=O)(=O)Nc1ccc2c(c1)CN(C)C(=O)N2	51.1%	78.1%	64%	55%	49.9%	45.9%	82.5%	52.2%	51.1%	70.7%	67.8%	31.1%	78.8%	64.7%	78.5%	45.3%	66.3%	-0.7%	68.6%	7.8 µM	GI50 [21]: 3400 nM; GI50 [22]: 10.5 µM; GI50 [23]: 19.5 µM; GI50 [24]: 1200 nM; TGI [24]: 70.8 µM; GI50 [25]: 4.5 µM; GI50 [26]: 13.5 µM; GI50 [27]: 15.1 µM; GI50 [28]: 2.9 µM; GI50 [29]: 2.6 µM; GI50 [30]: 6.3 µM; GI50 [31]: 17.4 µM; GI50 [32]: 7.8 µM; GI50 [33]: 3.5 µM; GI50 [34]: 1900 nM; TGI [34]: 63.1 µM
Cc1noc(C)c1-c1cc(O)cc(C(O)c2ccccc2)c1 (stereo not given)	53.3%	90%	72.9%	46.9%	37.5%	47.3%	113%	44%	38.8%	68.5%	53.3%	40.8%	76.2%	51.6%	79.1%	37.6%	66.3%	35.3%	52.9%	14.8 µM	GI50 [21]: 2170 nM; TGI [21]: 22.7 µM; GI50 [22]: 17.9 µM; TGI [22]: 80.7 µM; GI50 [23]: 22.4 µM; GI50 [24]: 1020 nM; TGI [24]: 72.9 µM; GI50 [25]: 7.08 µM; GI50 [26]: 7.31 µM; GI50 [27]: 15 µM; GI50 [28]: 4.48 µM; GI50 [29]: 3.48 µM; GI50 [30]: 5.95 µM; TGI [30]: 29.5 µM; GI50 [31]: 6.32 µM; GI50 [32]: 4.76 µM; GI50 [33]: 3.92 µM; GI50 [34]: 1930 nM; TGI [34]: 90.7 µM
